Assay results pooled from the literature.
Lines come from different studies, so protocols differ.
Target: Mitotic checkpoint serine/threonine-protein kinase BUB1 (BUB1, Homo sapiens, UniProt O43683)

`O=C(c1ccc(Nc2nccc(-c3cc4ccccc4s3)n2)cc1)N1CCC(N2CCCC2)CC1` gave a remaining binding of 45% (binding, competition with immobilised ligand; 1 µM).
`Cc1nc(Cc2cccc(C(F)(F)F)c2)sc1-c1ccc(C(N)=O)nc1` has a remaining binding of 100% (cell-free assay, competition with immobilised ligand; 1 µM).
With `N[C@@H]1CCN(c2nccc(-c3cnn4ncccc34)n2)C1` the remaining binding was 93% (binding; 1 µM).
`CCN1CCN(Cc2ccc(C(=O)Nc3ccc(C)c(Oc4ccc5c(c4)CC(=O)N5)c3)cc2C(F)(F)F)CC1` gave a remaining binding of 100% (binding, competition with immobilised ligand; 1 µM).
The remaining binding of `COc1ccnn2ncc(-c3ccnc(N(C)C)n3)c12` is reported as 96% (binding; 1 µM).
With `CNCc1ccccc1-c1csc([C@@H](C)Nc2nc(C)nc3cc(OC)c(OC)cc23)c1` the remaining binding was 100% (cell-free assay, competition with immobilised ligand; 1 µM).
`c1cnn2ncc(-c3ccnc(N4CCC45COC5)n3)c2c1` has a remaining binding of 46% (binding; 1 µM).
With `Nc1ncc2c(n1)-c1c([nH]c3ccc(C#CC4CC4)cc13)CCCC2` the remaining binding was 78% (binding, competition with immobilised ligand; 1 µM).
The remaining binding of `Cc1cnc(Nc2ccc(C(=O)N3CCC(N4CCCC4)CC3)cc2)nc1-c1cc2ccccc2s1` is reported as 39% (binding, competition with immobilised ligand; 1 µM).
With `CS(=O)(=O)N1CCCC(NC(=O)[C@H](CCC2CCCCC2)NC(=O)c2ccc(CNc3ncnc4c3nnn4-c3ccccc3)cc2)C1` (stereo partly shown) the remaining binding was 100% (cell-free assay, competition with immobilised ligand; 0.1 µM).
With `COc1cnc(Nc2cccc(S(N)(=O)=O)c2)nc1N1CCN(c2ccccc2)CC1` the remaining binding was 69% (binding, competition with immobilised ligand; 1 µM).
The remaining binding of `c1cncc(-c2cccc(Nc3nccc(NC4CCCCC4)n3)c2)c1` is reported as 59% (binding, competition with immobilised ligand; 10 µM).
`CC1CCCN1c1nccc(-c2cnn3ncccc23)n1` (stereo not shown) gave a remaining binding of 100% (binding; 1 µM).
The remaining binding of `C[C@@]1(Cc2ccc(C#N)cc2)C(=O)N(c2cc(Cl)cc(Cl)c2)c2ncc(C(=O)NC3(c4nc(C5CCC5)no4)CC3)n21` is reported as 100% (cell-free assay, competition with immobilised ligand; 1 µM).
`Cc1cnn2ncc(-c3ccnc(N(C)C)n3)c2c1` gave a remaining binding of 63% (binding; 1 µM).
For `O=C(NCCCN1CCOCC1)c1ccc(Nc2nccc(-c3cc4ccccc4s3)n2)cc1`, the remaining binding was 72% (binding, competition with immobilised ligand; 1 µM).
`O=C(Nc1c[nH]nc1C(=O)NC1CCNCC1)c1cc(F)cc(F)c1` gave a remaining binding of 100% (binding, competition with immobilised ligand; 1 µM).
`CN(C)c1nccc(-c2cnc3ncccn23)n1` has a remaining binding of 78% (binding; 1 µM).
For `CCCCN(CCCC)C(=O)CN1C[C@H](c2cc(OC)c3c(c2)OCO3)[C@@H](C(=O)O)[C@@H]1CC(C)(C)CCC`, the remaining binding was 75.4% (cell-free assay, competition with immobilised ligand; 1 µM).
For `COc1cnc(Nc2cccc(S(N)(=O)=O)c2)nc1N1CCN(c2ccccc2)C(=O)C1`, the remaining binding was 79% (binding, competition with immobilised ligand; 1 µM).
For `C[C@@H]1CCN(c2nccc(-c3cnn4ncccc34)n2)C1`, the remaining binding was 71% (binding; 1 µM).
For `CN([C@@H]1CCc2c(CC(=O)O)c3ccccc3n2C1)S(=O)(=O)c1ccc(F)cc1`, the remaining binding was 79% (cell-free assay, competition with immobilised ligand; 1 µM).
